According to PubChem BioAssay:
A number with no mark means an inactive call. Inconclusive results are not listed. Active and inactive are the calls of the source.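 The calls were made as follows, unless noted: active = viability increase at or above a cutoff of the median across tested compounds plus 3 SD (cut at about 8.5% in these data, passing the limit was not always enough); inconclusive = some gains above the cutoff, reason not given; inactive = the rest.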

How the values were obtained:
[1] = S. cerevisiae growth inhibition in permissive medium (OD615), pilot counter-assay for S. cerevisiae lifespan shortening project, permissive growth control (AID 705;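 active = growth inhibition above 25% in both replicates, a cutoff set 3 SD above the mean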); settings: OD615, 24 h, at 10 µM, stronger effect = higher value
Summary of the method: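 Material: engineered DeaD yeast; compound dosing: one dose 10 µM, DMSO 0.25% final; measure: yeast growth inhibition indicated by reduced 24 h OD615; detection: OD615 turbidity read; incubation: cells pre-grown 4 h, then 24 h compound exposure, 30 °C humidified; medium: permissive synthetic complete medium with raffinose and galactose carbon sources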

[2] = S. cerevisiae growth inhibition in restrictive medium, OD615, pilot screen, restrictive growth control, yeast lifespan reduction project (AID 706;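 active = growth inhibition above a set limit, 3 SD over mean compound inhibition, in both replicates, cut at about 43% in these data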;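 also: modified DeaD lifespan yeast strain shifted to restrictive glucose medium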); settings: OD615, 48 h, at 10 µM, stronger effect = higher value
Summary of the method: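 material = engineered S. cerevisiae DeaD strain | medium = glucose-based CSMM-D restrictive medium | times = 4 h pre-incubation, 48 h exposure at 30 °C | technique = OD615 absorbance reading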

[3] = doxorubicin toxicity protection in MRP-1 cells – H69AR cells, CellTiter-Glo, duplicate, MRP-1 activator project, pilot screen (AID 807); settings: H69AR viability with doxorubicin, CellTiter-Glo luminescence; at 10 µM; stronger effect = higher value;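 also: compound pretreatment 18-22 h then 72 h combined with doxorubicin; 0% = doxorubicin alone and 100% = vehicle without doxorubicin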
[4] = viability of HCT116 without oncogenic beta-catenin – human colon tumor cells, pilot screen (AID 823;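 active = cell viability at or below a set limit in both duplicate runs, the limit being the all-compound median minus 4 SD, cut at about 23% in these data, passing the limit was not always enough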;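 also: 0% = wells killed by 20 µM Hyamine and 100% = untreated DMSO cell wells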); settings: HCT116 beta-catenin knockout viability, CellTiter-Glo, 60 h; at 10 µM; stronger effect = lower value
[5] = viability of PTEN-null HCT116 cells – cell-based, HCT116 clonal line, CellTiter-Glo, pilot screen (AID 824;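 active = viability at or below 27.92% in each of two runs, the all-compound median minus 4 SD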;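 also: 0% = 20 µM Hyamine control and 100% = vehicle cell control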); settings: HCT116 PTEN-deleted viability, 60 h, at 10 µM, stronger effect = lower value
[6] = RAM pathway blockade in budding yeast – dse1pr::URA3 reporter, 5-FOA selection, pilot screen (AID 869;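 active = inhibition over a set limit, the all-compound mean plus 3 SD, in both replicate runs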;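 also: 0% = DMSO wells with no growth and 100% = 10 µM 1-NA-PP1 with full growth; RAM network block rescues cells from 5-FOA so hits raise OD615 growth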); settings: S. cerevisiae dse1pr::URA3 5-FOA growth, OD615, 2 d; at 10 µM; stronger effect = higher value; strain carries analog-sensitive mutant Cbk1 kinase

| SMILES | growth inhibition [1] [%] | growth inhibition [2] [%] | viability increase [3] [%] | viability [4] [%] | viability [5] [%] | inhibition [6] |
| --- | --- | --- | --- | --- | --- | --- |
| Nc1ccc(S(=O)(=O)N2CCCc3ccccc32)cc1 | -18.7 | -24 | -3.42 | 83 | 83 | 1.49% |
| CCCCOc1ccccc1C1NC(=O)NC(C)=C1C(=O)OCCOC (centres undefined) | -16 | -16.6 | -2.89 | 92.9 | 88.1 | 2.28% |
| C=CCNc1ncnc2c1cnn2-c1ccc(Cl)cc1 | -2.23 | 1.64 | 2.88 | 106 | 106 | 4.6% |
| COc1ccc(OC)c2c1sc(=NC(=O)c1ccco1)n2C | -3.52 | 4.96 | -5.98 | 71.2 | 67.7 | 2.21% |
| Cc1noc(/C=C/NCc2cccnc2)c1S(=O)(=O)N(C)CC(=O)N1CCc2ccccc21 | -10.2 | -7.69 | -3.19 | 91.2 | 86.4 | 2.5% |
| COC(=O)CSc1nc2ccc(NC(=O)CSc3nnnn3Cc3ccccc3)cc2s1 | -3.46 | 13.8 | 1.67 | 87.2 | 96.9 | 4.05% |
| CCOc1ccc(NC(=O)C2CSC(c3ccncc3)=N2)cc1 (centres undefined) | -3.44 | 29.4 | -0.05 | 98.3 | 103 | 0.675% |
| Oc1ccccc1C(=S)N1CCCCC1 | 8.11 | 23.6 | -2.83 | 94.7 | 89.8 | 2.25% |
| Cc1ccc(Cl)cc1N1CCN(C(=O)CCS(=O)(=O)c2cccc3nonc23)CC1 | 3.25 | -4.52 | -3.47 | 79.5 | 75.4 | 0.805% |
| NC/C(=N\O)c1ccc(Cl)cc1Cl | -6.44 | -12.5 | 2.52 | 97.7 | 94.1 | 1.2% |
| N#CCCn1cc(C(CC(=O)c2ccc(Br)cc2)C(=O)O)c2ccccc21 (centres undefined) | 3.64 | 4.21 | -3.05 | 91.7 | 96.4 | 1.56% |
| CCOC(=O)c1ccccc1NC1c2ccccc2C(=O)N1c1ccc(C)cn1 (centres undefined) | -11.3 | 6.58 | -2.23 | 72.9 | 79.6 | 2.52% |
| Cc1ccc(C)c(C(=O)Nc2c(C(N)=O)oc3ccccc23)c1 | -5.56 | -1.59 | -3 | 94.2 | 86.7 | 0.595% |
| COc1ccc2cc(CCNC(=O)c3ccc(Br)o3)c(=O)[nH]c2c1 | -10.1 | -17 | -2.65 | 95.9 | 90.3 | 1.84% |
| O=C1C2CCCN2C(c2ccc(F)cc2)N1c1ccc(Cl)cc1 (centres undefined) | -13 | -0.82 | -2.59 | 76.5 | 67.8 | 3.84% |
| Cn1c(SCc2ccccc2Cl)nnc1-c1cnccn1 | -2.59 | -7.88 | -1.15 | 103 | 102 | 2.44% |
| COC(=O)c1ccc(C)c(NC(=O)CN(c2cc(OC)ccc2OC)S(C)(=O)=O)c1 | -8.06 | -3.94 | -3.03 | 75.5 | 68.6 | 0.035% |
| CCCCn1c(Oc2ccc(C(=O)OC)cc2)nc2c1c(=O)n(C)c(=O)n2C | -10.3 | -3.88 | -2.52 | 84.1 | 84.1 | 0.085% |
| O=C(c1cc(C2CC2)on1)N1CCN(c2ccc(F)cc2)CC1 | -18.2 | -26.9 | -1.75 | 96.8 | 92.4 | 1.9% |
| N#Cc1c(NC(=O)CCCN2C(=O)c3ccccc3C2=O)oc(-c2ccccc2)c1-c1ccccc1 | -1.81 | 1.75 | 2.13 | 101 | 94.7 | -0.33% |

| SMILES | growth inhibition [1] [%] | growth inhibition [2] [%] | viability increase [3] [%] | viability [4] [%] | viability [5] [%] | inhibition [6] |
| --- | --- | --- | --- | --- | --- | --- |
| COc1ccc(N2CCN(C(=O)CCS(=O)(=O)c3cccc4nsnc34)CC2)cc1 | -9.09 | -6.57 | -2.63 | 95.7 | 96.9 | 0.895% |
| Cc1cc(C)n(-c2nc3ccccc3nc2Nc2ccc3c(c2)OCO3)n1 | -18.7 | 1.25 | 6.2 | 87.7 | 81.7 | 6.39% (active) |
| COc1ccccc1-n1c(CNC(=O)c2ccccc2)nnc1SCC(=O)Nc1nnc(C)s1 | 3.6 | 0.83 | -0.83 | 103 | 102 | 1.05% |
| Cc1c(S(=O)(=O)N2CCc3ccccc3C2)c(=O)n(C)c(=O)n1C | -14.9 | -10.4 | -0.16 | 103 | 97.9 | 2.17% |
| Brc1ccc(-c2nnc3ccc(N4CCN(c5ccccc5)CC4)nn23)cc1 | 7.94 | -10.7 | -5.11 | 82.8 | 75.5 | 2.52% |
| CCOC(=O)C1CCCN(C(=O)CCCn2nc(C)n3c(cc4sccc43)c2=O)C1 (centres undefined) | -4.78 | -16.8 | -1.97 | 102 | 94.3 | 1.37% |
| c1ccc(CNc2ncnc3nc[nH]c23)nc1 | -12.5 | -1.55 | -1.52 | 102 | 96.3 | 1.71% |
| COc1ccc(OCCn2c(NC(=O)c3ccco3)nc3ccccc32)cc1 | 2.63 | 9.83 | -6.84 | 56.9 | 57.9 | 3.36% |
| Clc1ccccc1-c1nnc2sc(-c3ccncc3)nn12 | -1.33 | 19.3 | -3.61 | 106 | 90.8 | 0.635% |
| O=C(Cn1c(=O)sc2ccccc21)NCc1ccccn1 | 1.44 | -6.78 | -1.78 | 104 | 93.4 | 1.19% |
| CCOC(=O)C1CCN(C(=O)Nc2ccc(Cl)cc2)CC1 | -17.2 | -13.1 | 1.32 | 96.7 | 102 | -0.18% |
| COc1cc(Cl)c(S(=O)(=O)N2CCN(Cc3ccc4c(c3)OCO4)CC2)cc1Cl | -9.75 | -4.02 | -2.17 | 84.2 | 82.2 | 1.04% |
| CN1CSC2=C(C#N)C(c3cccc(OCc4ccccc4)c3)CC(=O)N2C1 (centres undefined) | -5.43 | 20.4 | -4.67 | 85.7 | 88.5 | 0.785% |
| O=C(O)CC1C(=O)NCCN1C/C=C/c1ccccc1 (centres undefined) | -17.1 | -16.1 | -2.39 | 105 | 93.1 | 3.62% |
| CCCOc1cccc(C(=O)Nc2cccnc2)c1 | -6.8 | -0.66 | 3.16 | 92.6 | 96.2 | 0.93% |
| Cc1ccc(-c2nn(-c3ccccc3)cc2C2SCC(=O)N2Cc2ccccc2)o1 (centres undefined) | -17.1 | -9.89 | -0.06 | 74.2 | 68.9 | 0.94% |
| CCOc1ccc(-c2nc(CSCC(=O)N3CCN(c4cccc(OC)c4)CC3)c(C)o2)cc1 | 5.25 | 19.7 | -2.52 | 34 | 47.4 | 1.53% |
| CCCCCCC1C(C#N)=C(N)OC2=C1C(=O)CC(C)(C)C2 (centres undefined) | -34.7 | -40.1 | -2.49 | 102 | 96.7 | 0.505% |
| COc1cc(/C=C/C2=NC(=O)C(C)(C)O2)ccc1O | -1.35 | 6.79 | -7.42 | 65.9 | 71.9 | 0.485% |
